Test results reported in ChEMBL document CHEMBL4033649, “Discovery of tetrahydrocarbazoles as dual pERK and pRb inhibitors” (Eur J Med Chem, 2017).

Assay: Inhibition of ERK phosphorylation in human MDA-MB-231 cells after 1 hr
Type: cell-based
How it was run: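 MDA-MB-231 cells (25,000/well) grown 24 h, serum-starved 6 h, then exposed to compound 1 h (screen at 10 μM, n=3; dose-response for IC50). Cells fixed in 3.7% formaldehyde, permeabilized with 0.1% Triton X, immunostained with phospho-p44/p42 MAPK (T202/Y204) antibody plus anti-rabbit IgG secondary; TMB colour read by absorbance.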

Row | IC50 (Homo sapiens, MDA-MB-231, 1 h) [µM] | IC50 [µM] | Compound
1 | 6 | – | Cc1ccc2[nH]c3c(c2c1)CCC(NC1CCC(C)C1)C3 (stereo unspecified) [listing 1 of 2 here]
2 | 7.5 | – | O=S(=O)(NC1CCc2c([nH]c3ccccc23)C1)c1ccc(F)cc1 (stereo unspecified)
3 | 5.5 | – | Cc1ccc2[nH]c3c(c2c1)CCC(NCc1ccccc1)C3 (stereo unspecified)
4 | 6.11 | – | c1ccc(CNC2CCc3c([nH]c4ccccc34)C2)cc1 (stereo unspecified)
5 | 21 | – | c1ccc2c3c([nH]c2c1)CC(NC1CCCC1)CC3 (stereo unspecified)
6 | 4.4 | – | Cc1ccc(CNC2CCc3c(n(C)c4ccccc34)C2)cc1 (stereo unspecified)
7 | 7 | – | c1ccc2c3c([nH]c2c1)CC(NC1CCCCC1)CC3 (stereo unspecified)
8 | 5.52 | – | CC1CCC(NC2CCCc3c2[nH]c2ccc([N+](=O)[O-])cc32)C1 (stereo unspecified)
9 | – | 30 | c1ccc2c3c([nH]c2c1)C(NC1CCCC1)CCC3 (stereo unspecified) [listing 1 of 2 here]
10 | > 100 | – | O=S(=O)(NC1CCCc2c1[nH]c1ccccc21)c1ccc(F)cc1 (stereo unspecified)
11 | 29.7 | – | O=C(NC1CCc2c([nH]c3ccccc23)C1)c1ccccc1F (stereo unspecified)
12 | – | 5.5 | Cc1ccc2[nH]c3c(c2c1)CCC(NC1CCC(C)C1)C3 (stereo unspecified) [listing 2 of 2 here]
13 | 0.063 | – | CNC(=O)c1cc(Oc2ccc(NC(=O)Nc3ccc(Cl)c(C(F)(F)F)c3)cc2)ccn1 [SORAFENIB]
14 | 8.1 | – | O=C(NC1CCc2c([nH]c3ccccc23)C1)c1cccc(F)c1 (stereo unspecified)
15 | > 100 | – | c1ccc2c3c([nH]c2c1)CC(NC1CCOCC1)CC3 (stereo unspecified)
16 | 9 | – | c1ccc2c3c([nH]c2c1)C(NC1CCCCC1)CCC3 (stereo unspecified)
17 | 3.62 | – | Cc1ccc(CNC2CCc3c([nH]c4ccccc34)C2)cc1 (stereo unspecified)
18 | 7 | – | N#Cc1ccc(S(=O)(=O)NC2CCc3c([nH]c4ccccc34)C2)cc1 (stereo unspecified)
19 | > 100 | – | O=S(=O)(NC1CCCc2c1[nH]c1ccccc21)c1cccnc1 (stereo unspecified)
20 | 21 | – | c1ccc2c3c([nH]c2c1)C(NC1CCCC1)CCC3 (stereo unspecified) [listing 2 of 2 here]
21 | 69.9 | – | O=S(=O)(NC1CCc2c([nH]c3ccccc23)C1)c1cccnc1 (stereo unspecified)
22 | 9 | – | COc1cccc(C(=O)NC2CCc3c([nH]c4ccccc34)C2)c1 (stereo unspecified)
23 | > 100 | – | N#Cc1ccc(S(=O)(=O)NC2CCCc3c2[nH]c2ccccc32)cc1 (stereo unspecified)
24 | 3 | – | CC1CCC(NC2CCCc3c2[nH]c2ccccc32)C1 (stereo unspecified)
25 | 4.6 | – | Cc1ccc(CNC2CCc3c([nH]c4ccc(C)cc34)C2)cc1 (stereo unspecified)
26 | > 30 | – | CC1CCC(NC2CCc3c([nH]c4ccccc34)C2)C1 (stereo unspecified)
